Test results published in ChEMBL document CHEMBL5154667, “Discovery of 9,10-dihydrophenanthrene derivatives as SARS-CoV-2 3CLpro inhibitors for treating COVID-19” (Eur J Med Chem, 2022).

Tests used:
[1] = target: T1, Replicase polyprotein 1ab (Severe acute respiratory syndrome coronavirus 2, UniProt P0DTD1); assay: Inhibition of SARS-CoV-2 3CL protease using Dabcyl-KNSTLQSGLRKE-Edan as substrate incubated for 30 mins and measured by FRET assay
How it was run: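 Recombinant SARS-CoV-2 3CLpro, expressed and purified in-house, at 4 μg/mL final. Preincubated with compound (in DMSO) for 30 min at 37 °C in 0.1 M PBS pH 7.4 with 1 mM EDTA. Mean ± SD of at least three independent experiments.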

[2] = Stability in human plasma measured by LC-UV analysis; type: ADME, cell-free
How it was run: (§1)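 Incubated at 37 °C in 100 mM PBS pH 7.4, as printed for the human plasma stability test. Sampled at 0, 15, 30 min and 1–12 h; proteins precipitated with cold acetonitrile. Centrifuged at 20,000×g, 4 °C, 30 min; supernatant analysed by LC-UV.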

[3] = target: Replicase polyprotein 1ab (Severe acute respiratory syndrome-related coronavirus, UniProt P0C6X7); assay: Inhibition of SARS-CoV 3CL protease using Dabcyl-KNSTLQSGLRKE-Edan as substrate incubated for 30 mins and measured by FRET assay
How it was run: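 SARS-CoV 3CLpro, expressed and purified in-house like the SARS-CoV-2 enzyme, at 30 μg/mL final. Preincubated with compound for 30 min at 37 °C in 0.1 M PBS pH 7.4 with 1 mM EDTA. Mean ± SD of at least three independent runs.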

[4] = Metabolic stability in human liver microsomes assessed as CYP-mediated metabolism at 20 uM and measured as half-life by LC-UV analysis; type: ADME, Microsome
[5] = Stability of the compound in simulated gastric fluid; type: ADME; conditions: simulated gi fluid
How it was run: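 Simulated gastric fluid: pepsin 400 mg and 656 μL 1 M HCl in 40 mL water. Analyte 20 μM in SGF at 37 °C, sampled 0–90 min. Quenched with equal volume cold acetonitrile, centrifuged (20,000×g, 4 °C, 30 min), analysed by LC-UV.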

[6] = target: T1, Replicase polyprotein 1ab; assay: Mixed type inhibition of SARS-CoV-2 3CL protease using Dabcyl-KNSTLQSGLRKE-Edan as substrate incubated for 30 mins and measured by Lineweaver-Burk plot analysis
[7] = Metabolic stability in human liver microsomes assessed as UGT-mediated metabolism at 20 uM and measured as half-life by LC-UV analysis; type: ADME, Microsome
How it was run: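 Phase II: compound 20 μM with HLMs 0.2 mg/mL in 50 mM Tris-HCl pH 7.4 with 5 mM MgCl₂. After 3 min at 37 °C, started with 2 mM UDPGA. Quenched with cold acetonitrile at 0–90 min, centrifuged, supernatant analysed by LC-UV for half-life. 7-Hydroxycoumarin was the reference substrate.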

[8] = Stability in human plasma assessed as half-life measured by LC-UV analysis; type: ADME, cell-free; how it was run: as §1

SMILES | IC50 [1] [µM] | other results
CC(=O)OCC1Cc2c(-c3ccncn3)cccc2-c2c(O)ccc(C)c21 (stereo not given) | > 100 | 
CC(=O)OCC1Cc2c(-c3cc(-c4ccccc4)ccn3)cccc2-c2c(O)ccc(C3CCCCC3)c21 (stereo not given) | 8.54 | 
CC(=O)OCC1Cc2c(-c3ccccn3)ccc(C)c2-c2c(O)ccc(C)c21 (stereo not given) | > 100 | 
CC(=O)OCC1Cc2c(-c3ncccn3)cccc2-c2c(O)ccc(C)c21 (stereo not given) | > 100 | 
CC(=O)OCC1Cc2c(-c3ccc(Br)cn3)cccc2-c2c(O)ccc(-c3ccc(Br)cc3)c21 (stereo not given) | 6.73 | 
CC(=O)OCC1Cc2c(-c3ccc(Cl)cn3)cccc2-c2c(O)ccc(C)c21 (stereo not given) | 35.8 | 
CC(=O)OCC1Cc2c(cccc2-c2ncnc3c2ncn3CC2CC2)-c2c(O)ccc(C)c21 (stereo not given) | > 100 | 
CC(=O)OCC1Cc2c(-c3ccccn3)cccc2-c2c(O)ccc(-c3ccc(C#N)cc3)c21 (stereo not given) | 19.3 | 
OCC1Cc2c(-c3cc(-c4ccccc4)ccn3)cccc2-c2c(O)ccc(-c3ccc(Br)cc3)c21 (stereo not given) | 1.55 | Stability [2]: Stable; IC50 [3]: 5.35 µM; t1/2 [4]: > 1.5 h; Stability [5]: Stable; Ki [6]: 6.09 µM; t1/2 [7]: > 1.5 h
CC(=O)OCC1Cc2c(-c3cc(Cl)ccn3)cccc2-c2c(O)ccc(-c3ccc(Br)cc3)c21 (stereo not given) | 4.79 | IC50 [3]: 5.44 µM
COc1ccc(-c2ccccn2)c2c1-c1c(O)ccc(C)c1C(COC(C)=O)C2 (stereo not given) | > 100 | 
CC(=O)OCC1Cc2c(-c3cc(C=O)ccn3)cccc2-c2c(O)ccc(-c3ccc(Br)cc3)c21 (stereo not given) | 3.32 | IC50 [3]: 3.2 µM
OCC1Cc2c(-c3ccc(F)cn3)cccc2-c2c(O)ccc(-c3ccc(Br)cc3)c21 (stereo not given) | 5.39 | 
O=Cc1ccnc(-c2cccc3c2CC(CO)c2c(-c4ccc(Br)cc4)ccc(O)c2-3)c1 (stereo not given) | 1.81 | IC50 [3]: 5.32 µM; t1/2 [4]: 32.09 h; Stability [5]: Stable; Ki [6]: 7.64 µM; t1/2 [7]: 81.88 h; t1/2 [8]: 8.97 h
CC(=O)OCC1Cc2c(-c3cc(C#N)ccn3)cccc2-c2c(O)ccc(-c3ccc(Br)cc3)c21 (stereo not given) | 10.3 | 
CC(=O)OCC1Cc2c(-c3ccccn3)ccc(Br)c2-c2c(O)ccc(C)c21 (stereo not given) | > 100 | 
CC(=O)OCC1Cc2c(-c3cc(N4CCCC4)ccn3)cccc2-c2c(O)ccc(-c3ccc(Br)cc3)c21 (stereo not given) | 11.2 | 
CC(=O)OCC1Cc2c(-c3ccc(NCc4ccccc4)cn3)cccc2-c2c(O)ccc(-c3ccc(Br)cc3)c21 (stereo not given) | 3.31 | IC50 [3]: 5.79 µM
CC(=O)OCC1Cc2c(cccc2-n2cccn2)-c2c(O)ccc(C)c21 (stereo not given) | > 100 | 
CC(=O)OCC1Cc2c(-c3ccc(C)cn3)cccc2-c2c(O)ccc(-c3ccc(Br)cc3)c21 (stereo not given) | 5.25 | 
CC(=O)OCC1Cc2c(-c3ccccn3)cc(C)cc2-c2c(O)ccc(C)c21 (stereo not given) | 57.7 | 
C=CCn1cnc2c(-c3cccc4c3CC(COC(C)=O)c3c(C)ccc(O)c3-4)ncnc21 (stereo not given) | > 100 | 
CC(=O)OCC1Cc2c(-c3cc(C)ccn3)cccc2-c2c(O)ccc(C)c21 (stereo not given) | 68.2 | 
CC(=O)OCC1Cc2c(-c3ccccn3)cccc2-c2c(O)ccc(C3CCCCC3)c21 (stereo not given) | 9.06 | 
CC(=O)OCC1Cc2c(-c3ccc(Cl)cn3)cccc2-c2c(O)ccc(-c3ccc(Br)cc3)c21 (stereo not given) | 2.72 | IC50 [3]: 4.06 µM
CC(=O)OCC1Cc2c(cccc2-c2nccc3ccccc23)-c2c(O)ccc(C)c21 (stereo not given) | 14.2 | 
CC(=O)OCC1Cc2c(-c3cc(N4CCOCC4)ccn3)cccc2-c2c(O)ccc(-c3ccc(Br)cc3)c21 (stereo not given) | 7.39 | 

SMILES | IC50 [1] [µM] | other results
CC(=O)OCC1Cc2c(-c3ccc(N(C)C)cn3)cccc2-c2c(O)ccc(-c3ccc(Br)cc3)c21 (stereo not given) | 3.66 | IC50 [3]: 5.92 µM
CC(=O)OCC1Cc2c(-c3ccc(F)cn3)cccc2-c2c(O)ccc(C)c21 (stereo not given) | 66.8 | 
N#Cc1ccc(-c2cccc3c2CC(CO)c2c(-c4ccc(Br)cc4)ccc(O)c2-3)nc1 (stereo not given) | 10.7 | 
CC(=O)OCC1Cc2c(-c3ccc(C(C)=O)cn3)cccc2-c2c(O)ccc(-c3ccc(Br)cc3)c21 (stereo not given) | 5.83 | 
CC(=O)OCC1Cc2c(-c3ccc(C#N)cn3)cccc2-c2c(O)ccc(-c3ccc(Br)cc3)c21 (stereo not given) | 2.78 | IC50 [3]: 7.12 µM
CC(=O)OCC1Cc2c(ccc(C)c2-c2ccccn2)-c2c(O)ccc(C)c21 (stereo not given) | 53.8 | 
CC(=O)OCC1Cc2c(-c3ccccn3)cccc2-c2c(O)ccc(C)c21 (stereo not given) | 61.2 | 
CCc1ccc(O)c2c1C(COC(C)=O)Cc1c(-c3ccccn3)cccc1-2 (stereo not given) | 33.1 | 
CC(=O)OCC1Cc2c(-c3ccccn3)cccc2-c2c(O)ccc(Cc3ccccc3)c21 (stereo not given) | 11.4 | 
OCC1Cc2c(-c3ccc(Cl)cn3)cccc2-c2c(O)ccc(-c3ccc(Br)cc3)c21 (stereo not given) | 4.71 | IC50 [3]: 10.5 µM
CC(=O)OCC1Cc2c(-c3ccccn3)cccc2-c2c(O)ccc(-c3ccc(Br)cc3)c21 (stereo not given) | 6.44 | 
CC(=O)OCC1Cc2c(-c3cc(-c4ccccc4)ccn3)cccc2-c2c(O)ccc(C)c21 (stereo not given) | 5.65 | 
CC(=O)OCC1Cc2c(-c3ncccc3C)cccc2-c2c(O)ccc(C)c21 (stereo not given) | 58.9 | 
CC(=O)OCC1Cc2c(-c3ccc(F)cn3)cccc2-c2c(O)ccc(-c3ccc(Br)cc3)c21 (stereo not given) | 4.29 | IC50 [3]: 7.81 µM
CC(=O)OCC1Cc2c(-c3ccc(C=O)cn3)cccc2-c2c(O)ccc(-c3ccc(Br)cc3)c21 (stereo not given) | 8.89 | 
CC(=O)OCC1Cc2c(-c3ccccn3)ccc(F)c2-c2c(O)ccc(C)c21 (stereo not given) | > 100 | 
CC(=O)OCC1Cc2c(-c3ccccn3)ccc(Cl)c2-c2c(O)ccc(C)c21 (stereo not given) | 85.6 | 
CC(=O)OCC1Cc2c(-c3cc(-c4ccccc4)ccn3)cccc2-c2c(O)ccc(-c3ccc(Br)cc3)c21 (stereo not given) | 2.46 | IC50 [3]: 17.7 µM
CC(=O)OCC1Cc2c(-c3ccccn3)cccc2-c2c(O)ccc(C(C)C)c21 (stereo not given) | 29.5 | 
CC(=O)OCC1Cc2c(-c3ccc4ccccc4n3)cccc2-c2c(O)ccc(C)c21 (stereo not given) | 13.8 | 
CC(=O)OCC1Cc2c(-c3ccc(Br)cn3)cccc2-c2c(O)ccc(C)c21 (stereo not given) | 18.5 | 
CC(=O)OCC1Cc2c(-c3cc(C)ccn3)cccc2-c2c(O)ccc(-c3ccc(Br)cc3)c21 (stereo not given) | 9.82 | 
CC(=O)OCC1Cc2c(-c3cc4ccccc4cn3)cccc2-c2c(O)ccc(C)c21 (stereo not given) | 12 | 
CC(=O)OCC1Cc2c(-c3ccc(S(C)(=O)=O)cn3)cccc2-c2c(O)ccc(-c3ccc(Br)cc3)c21 (stereo not given) | 6.65 | 
CC(=O)OCC1Cc2c(-c3ccc(-c4ccccc4)cn3)cccc2-c2c(O)ccc(-c3ccc(Br)cc3)c21 (stereo not given) | 8.28 | 
C[C@]12CC[C@H]3[C@@H](CCC4=CC(=O)CC[C@@]43C)[C@@H]1CC[C@@H]2O [TESTOSTERONE] |  | t1/2 [4]: 0.4603 h
O=c1ccc2ccc(O)cc2o1 [UMBELLIFERONE] |  | t1/2 [7]: 0.2588 h
